Measured values reported in ChEMBL document CHEMBL1124149 (1988).
Values after ≈ are worked out from the molar mass of the structure shown.

What follows are molecules tested on Vaccinia virus (assay: In vitro minimum inhibitory concentration to inhibit VV-induced cytopathogenicity in PRK cells by 50%). Conditions: Orthopoxvirus vaccinia.
Type: functional
Procedure, shortened: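 Antiviral read-out was virus-induced cytopathogenicity in primary rabbit kidney (PRK) cell cultures. The value is the compound concentration needed to reduce cytopathogenicity by 50%.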

SMILES | MIC [µg/mL]
Cc1cn2c(=O)c3ncn(COCCO)c3nc2n1C | > 400
Nc1nc2c(ncn2COCCO)c(=O)[nH]1 [ACYCLOVIR] | 150 (≈ 666 µM)
CNc1nc(O)c2ncn(COCCO)c2n1 | > 400
Cc1cn2c([O-])c3c(nc2n1)[n+](COCCO)cn3C | > 400
Cn1c(N)nc2c(ncn2COCCO)c1=O | > 400
Cc1cn2c(O)c3ncn(COCCO)c3nc2n1 | > 400
Cn1c[n+](COCCO)c2nc(N)nc([O-])c21.O=S(=O)(O)O | > 400
